According to ChEMBL document CHEMBL1275524, “Activities of antifungal agents against yeasts and filamentous fungi: assessment according to the methodology of the European Committee on Antimicrobial Susceptibility Testing” (2008):
In brackets after ≈: the same amount, converted by molar mass.

What was measured:
Clavispora lusitaniae = assay: Antifungal activity against Candida lusitaniae; type: functional
Method in brief: (§1)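 Broth microdilution in flat-bottom plates in RPMI 1640 with 2% glucose; inoculum 0.5 × 105 to 2.5 × 10^5 CFU/ml. MICs were read spectrophotometrically at 24 h. AMB endpoint: ≥90% growth reduction vs drug-free control well. Azole and CPF endpoint: 50% reduction in optical density. MFC was taken as the lowest concentration giving 99% killing.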

Cryptococcus gattii [1] = assay: Antifungal activity against Cryptococcus neoformans var. gattii by EUCAST method; type: functional, Cryptococcus bacillisporus
Method in brief: (§2)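 EUCAST yeast microdilution, modified for nonfermentative yeasts: plates were sealed and agitated at 350 rpm and 30°C for 48 h.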

Fusarium oxysporum [2] = assay: Antifungal activity against Fusarium oxysporum by EUCAST method; type: functional
Mucor [3] = assay: Antifungal activity against Mucor species by EUCAST method; type: functional
Cryptococcus gattii [4] = assay: Antifungal activity against Cryptococcus neoformans var. gattii; type: functional, Cryptococcus bacillisporus; method in brief: as §2
Mucor hiemalis = assay: Antifungal activity against Mucor hiemalis; type: functional
Aspergillus terreus [5] = assay: Antifungal activity against Aspergillus terreus by EUCAST method; type: functional
Aspergillus fumigatus [6] = assay: Antifungal activity against Aspergillus fumigatus by EUCAST method; type: functional
Geotrichum candidum = assay: Antifungal activity against Geotrichum candidum by EUCAST method; type: functional
Mucor [7] = assay: Antifungal activity against Mucor species; type: functional
Rhizopus = assay: Antifungal activity against Rhizopus species; type: functional
Method in brief: (§3)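 Broth microdilution following the EUCAST reference procedure for spore-forming moulds, in flat-bottom plates with RPMI 1640 plus 2% glucose. Inoculum was 2 × 10^5 to 5 × 10^5 CFU/ml. MICs were read visually at 24 and 48 h as 100% growth reduction versus a drug-free control for polyenes and azoles. MEC was used for caspofungin. Tests were run in duplicate and repeated twice.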

Fusarium oxysporum [8] = assay: Antifungal activity against Fusarium oxysporum; type: functional
Curvularia lunata = assay: Antifungal activity against Curvularia lunata by EUCAST method; type: functional
Method in brief: (§4)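 Dematiaceous fungi were tested by the EUCAST spore-forming mold reference procedure: flat-bottom microdilution plates, RPMI 1640 plus 2% glucose, inoculum 2 × 105 to 5 × 10^5 CFU/ml. Endpoints were read visually at 24 and 48 h. Polyenes and azoles: 100% growth reduction vs drug-free control. CPF: minimum effective concentration. Run in duplicate and repeated twice.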

Absidia = assay: Antifungal activity against Absidia species; type: functional
Fusarium solani = assay: Antifungal activity against Fusarium solani; type: functional
Sporothrix schenckii = assay: Antifungal activity against Sporothrix schenckii; type: functional; method in brief: as §3
Curvularia australiensis [9] = assay: Antifungal activity against Bipolaris australiensis by EUCAST method; type: functional; method in brief: as §4
[10] = Antifungal activity against Cryptococcus neoformans var. neoformans; type: functional; conditions: Cryptococcus deneoformans; method in brief: as §2
Candida albicans [11] = assay: Antifungal activity against Candida albicans; type: functional; method in brief: as §1
[12] = Antifungal activity against Rhinocladiella aquaspersa by EUCAST method; type: functional; method in brief: as §4
Penicillium sp. [13] = assay: Antifungal activity against Penicillium species by EUCAST method; type: functional
Nakaseomyces glabratus = assay: Antifungal activity against Candida glabrata by EUCAST method; type: functional; method in brief: as §1
Curvularia australiensis [14] = assay: Antifungal activity against Bipolaris australiensis; type: functional; method in brief: as §4
Aspergillus terreus [15] = assay: Antifungal activity against Aspergillus terreus; type: functional
Rhizomucor = assay: Antifungal activity against Rhizomucor species by EUCAST method; type: functional; method in brief: as §3
Scedosporium apiospermum = assay: Antifungal activity against Scedosporium apiospermum; type: functional; method in brief: as §3
Candida parapsilosis = assay: Antifungal activity against Candida parapsilosis by EUCAST method; type: functional; conditions: Lodderomyces parapsilosis; method in brief: as §1
Talaromyces marneffei = assay: Antifungal activity against Penicillium marneffei; type: functional
Penicillium sp. [16] = assay: Antifungal activity against Penicillium species; type: functional
Aspergillus fumigatus [17] = assay: Antifungal activity against Aspergillus fumigatus; type: functional
Candida albicans [18] = assay: Antifungal activity against Candida albicans by EUCAST method; type: functional; method in brief: as §1
Trichosporon inkin = assay: Antifungal activity against Trichosporon inkin by EUCAST method; type: functional
Method in brief: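 Nonfermentative yeasts were tested by the EUCAST microdilution recommendations with one change: plates were sealed and agitated at 350 rpm and 30°C for 48 h.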

[19] = tested on: Meyerozyma guilliermondii; assay: Antifungal activity against Candida guilliermondii by EUCAST method; type: functional; method in brief: as §1
Pichia kudriavzevii = assay: Antifungal activity against Candida krusei by EUCAST method; type: functional; method in brief: as §1
Saccharomyces cerevisiae = assay: Antifungal activity against Saccharomyces cerevisiae by EUCAST method; type: functional
Method in brief: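 EUCAST broth microdilution for yeasts in flat-bottom plates, RPMI 1640 with 2% glucose, inoculum 0.5 × 105 to 2.5 × 10^5 CFU/ml. […] MFC is the lowest concentration giving 99% killing.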

MIC (Cryptococcus gattii [1]): 0.66 µg/mL (≈ 0.714 µM)
MIC (Fusarium oxysporum [2]): 2.5 µg/mL (≈ 2.71 µM)
MIC (Mucor [3]): 0.73 µg/mL (≈ 0.79 µM)
MIC (Aspergillus terreus [5]): 2.82 µg/mL (≈ 3.05 µM)
MIC (Aspergillus fumigatus [6]): 0.69 µg/mL (≈ 0.747 µM)
MIC (Geotrichum candidum): 1.5 µg/mL (≈ 1.62 µM)
MIC (Curvularia lunata): 0.75 µg/mL (≈ 0.812 µM)
MIC (Curvularia australiensis [9]): 1 µg/mL (≈ 1.08 µM)
MIC [12]: 1 µg/mL (≈ 1.08 µM)
MIC (Penicillium sp. [13]): 0.75 µg/mL (≈ 0.812 µM)
MIC (Nakaseomyces glabratus): 0.41 µg/mL (≈ 0.444 µM)
MIC (Rhizomucor): 0.58 µg/mL (≈ 0.628 µM)
MIC (Candida parapsilosis): 0.3 µg/mL (≈ 0.325 µM)
MIC (Candida albicans [18]): 0.12 µg/mL (≈ 0.13 µM)
MIC (Trichosporon inkin): 0.5 µg/mL (≈ 0.541 µM)
MIC [19]: 1 µg/mL (≈ 1.08 µM)
MIC (Pichia kudriavzevii): 0.51 µg/mL (≈ 0.552 µM)
MIC (Saccharomyces cerevisiae): 0.66 µg/mL (≈ 0.714 µM)
Structure (SMILES): C[C@@H]1[C@H](O)[C@@H](C)/C=C/C=C/C=C/C=C/C=C/C=C/C=C/[C@H](O[C@@H]2O[C@H](C)[C@@H](O)[C@H](N)[C@@H]2O)C[C@@H]2O[C@](O)(C[C@@H](O)C[C@@H](O)[C@H](O)CC[C@@H](O)C[C@@H](O)CC(=O)O[C@H]1C)C[C@H](O)[C@H]2C(=O)O [AMPHOTERICIN B]
MFC (Clavispora lusitaniae): 4 µg/mL (≈ 4.33 µM)
MFC (Cryptococcus gattii [4]): 1 µg/mL (≈ 1.08 µM)
MFC (Mucor hiemalis): 1 µg/mL (≈ 1.08 µM)
MFC (Mucor [7]): 1 µg/mL (≈ 1.08 µM)
MFC (Rhizopus): 2 µg/mL (≈ 2.16 µM)
MFC (Fusarium oxysporum [8]): 1 µg/mL (≈ 1.08 µM)
MFC (Absidia): 1 µg/mL (≈ 1.08 µM)
MFC (Fusarium solani): > 8 µg/mL
MFC (Sporothrix schenckii): > 8 µg/mL
MFC [10]: 1 µg/mL (≈ 1.08 µM)
MFC (Candida albicans [11]): 2 µg/mL (≈ 2.16 µM)
MFC (Curvularia australiensis [14]): 1 µg/mL (≈ 1.08 µM)
MFC (Aspergillus terreus [15]): > 4 µg/mL
MFC (Scedosporium apiospermum): > 8 µg/mL
MFC (Talaromyces marneffei): > 4 µg/mL
MFC (Penicillium sp. [16]): > 4 µg/mL
MFC (Aspergillus fumigatus [17]): 0.5 µg/mL (≈ 0.541 µM)
